This note sets out measurements from ChEMBL document CHEMBL5120755, “A new strategy for hit generation: Novel in cellulo active inhibitors of CYP121A1 from Mycobacterium tuberculosis via a combined X-ray crystallographic and phenotypic screening approach (XP screen)” (Eur J Med Chem, 2022).

Usually MIC90 stands for an inhibitory concentration at the 90% level, which refers to growth in some studies and to a panel of isolates in others. Usually Kd stands for the equilibrium constant for the complex coming apart.

For data set [1], the system named is Mycobacterium tuberculosis. Kind of data set: Antimycobacterial activity against Mycobacterium tuberculosis H37Rv assessed as inhibition of bacterial growth in presence of middlebrook 7H9/BSAADN//tyloxapol/glycerol medium measured for 1 week by resazurin based colorimetric assay. The data set is classed as functional. As to conditions: 168 h, time 1 weeks. The method, boiled down: (§1)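 Mtb H37Rv grown in 7H9 with 10% ADC, 0.05% tyloxapol, 0.02% glycerol to OD600 ~1, then pre-adapted 8 days at 37 °C in the test medium (c7H9, 7H9-Low BSA or MMM-Ch). DMSO stocks serially diluted, 400 to 0.78 μM, about 10^5 CFU per well. Incubated at 37 °C for 1 week (c7H9, Low BSA) or 2 weeks (MMM-Ch). 0.02% resazurin added for 1 day more. MIC90 read visually as lowest concentration with no colour change.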
On the technique in general: Resazurin is reduced to fluorescent resorufin, in cell work by metabolically active cells.

Data set [2] deals with Mycobacterium tuberculosis. The data set can be described thus: Antimycobacterial activity against Mycobacterium tuberculosis H37Rv assessed as inhibition of bacterial growth in presence of Mycobacterial minimal medium with cholesterol measured for 2 weeks by resazurin based colorimetric assay. The data set is classed as functional. As to conditions: 336 h. The method, boiled down:
as §1

The subject of data set [3] is Mycobacterium tuberculosis. Kind of data set: Antimycobacterial activity against Mycobacterium tuberculosis H37Rv assessed as inhibition of bacterial growth in presence of middlebrook 7H9/ADC/tyloxapol/glycerol medium measured for 1 week by resazurin based colorimetric assay. It counts as functional. As to conditions: 168 h, time 1 weeks. The method, boiled down: as §1

Data set [4] can be described thus: Binding affinity to Mycobacterium tuberculosis CYP121A1 expressed in Escherichia coli HMS174 (DE3) assessed as thermal stability by measuring increase in melting temperature at 1mM by SYPRO orange dye based differential scanning fluorimetry assay. As to conditions: 1000 µM. The gist of the method: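 Protein at 5 μM in 100 mM potassium phosphate pH 6.9 with 2.5× Sypro Orange. Ligand 1 mM final, 4% DMSO-d6. Scanned 25–95 °C in 0.5 °C steps of 30 s. Positive Tm shifts repeated in triplicate and averaged over four runs.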
In general terms: DSF heats the sample and reads unfolding from a dye or from intrinsic fluorescence.

Data set [5] can be described thus: Inhibition of Mycobacterium tuberculosis CYP121A1 mediated cYY conversion to mycocyclosin assessed as fold change in cYY level at 100 uM incubated for 2 hrs in the presence of NADPH by LC-MS activity assay relative to clotrimazole. As to conditions: recombinant enzyme. It counts as ADME.
Data set [6] can be described thus: Inhibition of cYY binding to Mycobacterium tuberculosis CYP121A1 expressed in Escherichia coli HMS174 (DE3) assessed as dissociation constant of cYY preincubated with compound followed by substrate addition by competitive UV-visible spectroscopic analysis. The data set is classed as ADME. The method, boiled down: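 CYP121A1 at 5 μM. […] UV-vis difference spectra processed as for direct titrations and fitted to the Hill equation for Kd.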

A short description of data set [7]: Binding affinity to Mycobacterium tuberculosis CYP121A1 expressed in Escherichia coli HMS174 (DE3) assessed as dissociation constant by isothermal titration calorimetry. The data set is classed as ADME. The method, boiled down: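 Untagged His-purified CYP121A1 at 50 μM in 50 mM Tris-HCl, 1 mM EDTA, pH 7.2, with 10% DMSO-d6. Ligand at 0.5 or 2.5 mM final. One 0.2 μL injection discarded, then 19 injections of 2 μL at 120 s intervals, 25 °C. Ligand-into-buffer heats subtracted. One-site fit, N fixed at 1 for weak binders or left free.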
For orientation: ITC needs no label: the signal is the heat of the interaction.

Consider `N[C@H](Cc1c[nH]c2ccccc12)c1nc(-c2ccc(OC(F)(F)F)cc2)cs1`, for which the MIC90 in data set [1], in data set [2] and in data set [3] was 40 µM in each case.

Turning to `c1ccc2c(CCc3nc4c(c(N5CCOCC5)n3)CCNC4)c[nH]c2c1`, the deltaTm in data set [4] worked out at 1 °C. Besides, in data set [5], the “fold change (FC)” value was 1.3.

Turning to `c1ccc2c(CCc3ccnc(N4CCOCC4)n3)c[nH]c2c1`, in data set [6], the Kd came to 25.2 µM. Further, the “fold change (FC)” value in data set [5] was found to be 4.7.

`Brc1ccc2c(c1)N(c1nccc(CCc3c[nH]c4ccccc34)n1)CCO2`: the “fold change (FC)” value in data set [5] is on record as 0.3.

As for `COc1ccc2[nH]cc(CCc3ccncc3)c2c1`, the “fold change (FC)” value in data set [5] was 1.

For the compound `FC(F)(F)Oc1ccc2[nH]cc(CCc3ccnc(N4CCOCC4)n3)c2c1`, in data set [5], the “fold change (FC)” value is reported as 1.1.

Consider `Cn1cc(CCc2ccnc(N3CCOCC3)n2)c2ccccc21`, for which the “fold change (FC)” value in data set [5] worked out at 2.1.

On to `FC(F)(F)Oc1ccc2[nH]cc(CCc3ccncc3)c2c1`, for which the “fold change (FC)” value in data set [5] came out at 1.2.

Take `c1ccc2c(c1)OCCN2c1nccc(CCc2c[nH]c3ccccc23)n1`: the dissociation constant (Kd) in data set [6] came out at 17.5 µM. In data set [5], the “fold change (FC)” value was 0.1.

As for `Ic1ccc2[nH]cc(CCc3ccncc3)c2c1`, the “fold change (FC)” value in data set [5] turned out to be 1.9.

Turning to `Clc1ccc2[nH]cc(CCc3ccncc3)c2c1`, in data set [5], the “fold change (FC)” value was 2.3.

Regarding `c1ccc2c(CCc3ccncn3)c[nH]c2c1`, the deltaTm in data set [4] came out at 3.5 °C. For the same compound, the “fold change (FC)” value in data set [5] turned out to be 1.8.

As for `Fc1ccc2[nH]cc(CCc3ccnc(N4CCOCC4)n3)c2c1`, the “fold change (FC)” value in data set [5] amounted to 10.6.

For the compound `Brc1ccc2[nH]cc(CCc3ccnc(N4CCOCC4)n3)c2c1`, the “fold change (FC)” value in data set [5] is reported as 3.8.

With `N[C@H](Cc1c[nH]c2ccccc12)c1nc(-c2ccccn2)cs1`, the MIC90 in data set [1], in data set [2] and in data set [3] was 40 µM in each case.

Regarding `c1ccc2c(CCc3ccncc3)c[nH]c2c1`, in data set [5], the “fold change (FC)” value is given as 1.1.

Regarding `Fc1ccc2[nH]cc(CCc3ccncc3)c2c1`, in data set [5], the “fold change (FC)” value is given as 3.5.

As for `COC1CN(c2nccc(CCc3c[nH]c4ccc(Br)cc34)n2)C1`, the “fold change (FC)” value in data set [5] is reported as 1.8.

With `c1ccc2c(CCc3ccnc(N4CCCOCC4)n3)c[nH]c2c1`, the “fold change (FC)” value in data set [5] amounted to 4.7.

On to `Nc1[nH]nc(-c2ccc(O)cc2)c1-c1ccc(O)cc1`, for which the deltaTm in data set [4] amounted to 1 °C. In data set [7], the Kd was 20 µM.

In the case of `COC1CN(c2nccc(CCc3c[nH]c4ccccc34)n2)C1`, the “fold change (FC)” value in data set [5] was 1.2.

As to `c1ccc2c(CCc3nc4c(c(N5CC6CCC(C5)O6)n3)CNC4)c[nH]c2c1`, the deltaTm in data set [4] amounted to 2.4 °C.

For the compound `c1ccc2c(CCc3nc4c(c(N5CCOCC5)n3)CNC4)c[nH]c2c1`, the deltaTm in data set [4] turned out to be 3.5 °C. Besides, the “fold change (FC)” value in data set [5] is reported as 4.1.

In the case of `Brc1ccc2[nH]cc(CCc3ccncc3)c2c1`, the “fold change (FC)” value in data set [5] came to 1.3.

For the compound `N[C@H](Cc1c[nH]c2ccccc12)c1nc(-c2ccccc2)cs1`, the MIC90 in data set [1], in data set [2] and in data set [3] was 40 µM each time.

Regarding `Oc1ccc2[nH]cc(CCc3ccnc(N4CCOCC4)n3)c2c1`, the deltaTm in data set [4] was found to be 0.5 °C. In data set [5], the “fold change (FC)” value is recorded as 3.5.
